Reference: ChEMBL document CHEMBL3616464, “One-pot synthesis of podophyllotoxin-thiourea congeners by employing NH₂SO₃H/NaI: Anticancer activity, DNA topoisomerase-II inhibition, and apoptosis inducing agents” (Bioorg Med Chem Lett, 2015)
Active and inactive are the calls of the source. No cut-off for these calls is given here.

Columns and labels:
A549 = test: Cytotoxicity against human A549 cells after 48 hrs by MTT assay; format: functional, cell-based; conditions: A549, 48 h
DU-145 [1] = test: Cytotoxicity against human DU145 cells after 48 hrs by MTT assay; format: functional, cell-based; conditions: DU-145, 48 h
[2] = Cytotoxicity against human RWPE1 cells after 48 hrs by MTT assay; format: cell-based; conditions: RWPE-1, 48 h
LNCaP = test: Cytotoxicity against human LNCAP cells after 48 hrs by MTT assay; format: functional, cell-based
[3] = Cytotoxicity against human HGC cells after 48 hrs by MTT assay; format: functional, cell-based
MDA-MB-231 = test: Cytotoxicity against human MDA-MB-231 cells after 48 hrs by MTT assay; format: functional, cell-based; conditions: MDA-MB-231, 48 h
[4] = Therapeutic index, ratio of IC50 for human RWPE1 cells to IC50 for human DU145 cells; format: cell-based; conditions: RWPE1 cells versus DU145 cells, read-out: Ratio IC50
How it was run: (§1)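 Selectivity expressed as the fold by which the IC50 in normal prostate epithelial RWPE-1 cells exceeds the IC50 in the prostate cancer line (DU-145 or LNCaP).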

[5] = Therapeutic index, ratio of IC50 for human RWPE1 cells to IC50 for human LNCAP cells; format: cell-based; conditions: RWPE1 cells versus LNCAP cells, read-out: Ratio IC50; how it was run: as §1
DU-145 [6] = test: Induction of apoptosis in human DU145 cells assessed as chromatin condensation at 125 to 500 nM after 48 hrs by phase-contrast microscopic analysis; format: functional, cell-based
How it was run: (§2)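 DU-145 cells treated with 125, 250 or 500 nM for 48 h. Morphology (chromatin condensation, nuclear fragmentation, membrane blebbing, apoptotic bodies) examined under phase-contrast light microscope and compared with untreated control.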

DU-145 [7] = test: Induction of apoptosis in human DU145 cells assessed as nuclear fragmentation at 125 to 500 nM after 48 hrs by phase-contrast microscopic analysis; format: functional, cell-based; how it was run: as §2
DU-145 [8] = test: Induction of apoptosis in human DU145 cells assessed as cell membrane blebbing at 125 to 500 nM after 48 hrs by phase-contrast microscopic analysis; format: functional, cell-based; how it was run: as §2
DU-145 [9] = test: Induction of apoptosis in human DU145 cells assessed as formation of apoptotic bodies at 125 to 500 nM after 48 hrs by phase-contrast microscopic analysis; format: functional, cell-based; how it was run: as §2
DU-145 [10] = test: Induction of apoptosis in human DU145 cells assessed as late apoptotic cells at 500 nM after 48 hrs by phase-contrast microscopic analysis; format: functional, cell-based; how it was run: as §2
DU-145 [11] = test: Induction of apoptosis in human DU145 cells assessed as reduction of cell population at 500 nM after 48 hrs by phase-contrast microscopic analysis; format: functional, cell-based; how it was run: as §2
DU-145 [12] = test: Induction of apoptosis in human DU145 cells assessed as chromatin condensation at 125 nM after 48 hrs using acridine orange and ethidium bromide staining by fluorescence microscopic analysis; format: functional, cell-based
How it was run: (§3)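 DU-145 cells treated with 125, 250 or 500 nM for 48 h, then stained with acridine orange/ethidium bromide. Nuclear and chromatin morphology scored by fluorescence microscopy. Live cells appear green and late apoptotic nuclei red with EB. Untreated cells serve as control.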

DU-145 [13] = test: Induction of apoptosis in human DU145 cells assessed as horseshoe-shaped cells at 125 nM after 48 hrs using acridine orange and ethidium bromide staining by fluorescence microscopic analysis; format: functional, cell-based; how it was run: as §3
DU-145 [14] = test: Induction of apoptosis in human DU145 cells assessed as cell membrane blebbing at 125 nM after 48 hrs using acridine orange and ethidium bromide staining by fluorescence microscopic analysis; format: functional, cell-based; how it was run: as §3
DU-145 [15] = test: Induction of apoptosis in human DU145 cells assessed as destructive fragmentation of nuclei at 250 nM after 48 hrs using acridine orange and ethidium bromide staining by fluorescence microscopic analysis; format: functional, cell-based; how it was run: as §3
DU-145 [16] = test: Induction of apoptosis in human DU145 cells assessed as irregular distribution of chromatin at 250 nM after 48 hrs using acridine orange and ethidium bromide staining by fluorescence microscopic analysis; format: functional, cell-based; how it was run: as §3
DU-145 [17] = test: Induction of apoptosis in human DU145 cells assessed as late apoptotic cells at 500 nM after 48 hrs using acridine orange and ethidium bromide staining by fluorescence microscopic analysis; format: functional, cell-based; how it was run: as §3
DU-145 [18] = test: Induction of apoptosis in human DU145 cells assessed as condensed chromatin at 500 nM after 48 hrs using acridine orange and ethidium bromide staining by fluorescence microscopic analysis; format: functional, cell-based; how it was run: as §3
DU-145 [19] = test: Cell cycle arrest in human DU145 cells assessed as accumulation at G0/G1 phase at 125 nM after 48 hrs by propidium iodide staining (reference value: 43.5%); format: functional
DU-145 [20] = test: Cell cycle arrest in human DU145 cells assessed as accumulation at S phase at 125 nM after 48 hrs by propidium iodide staining (reference value: 9.1%); format: functional
DU-145 [21] = test: Cell cycle arrest in human DU145 cells assessed as accumulation at G2/M phase at 125 nM after 48 hrs by propidium iodide staining (reference value: 22.5%); format: functional
DU-145 [22] = test: Cell cycle arrest in human DU145 cells assessed as accumulation at G0/G1 phase at 250 nM after 48 hrs by propidium iodide staining (reference value: 43.5%); format: functional
DU-145 [23] = test: Cell cycle arrest in human DU145 cells assessed as accumulation at S phase at 250 nM after 48 hrs by propidium iodide staining (reference value: 9.1%); format: functional
DU-145 [24] = test: Cell cycle arrest in human DU145 cells assessed as accumulation at G2/M phase at 250 nM after 48 hrs by propidium iodide staining (reference value: 22.5%); format: functional
DU-145 [25] = test: Cell cycle arrest in human DU145 cells assessed as accumulation at G0/G1 phase at 500 nM after 48 hrs by propidium iodide staining (reference value: 43.5%); format: functional
DU-145 [26] = test: Cell cycle arrest in human DU145 cells assessed as accumulation at S phase at 500 nM after 48 hrs by propidium iodide staining (reference value: 9.1%); format: functional
DU-145 [27] = test: Cell cycle arrest in human DU145 cells assessed as accumulation at G2/M phase at 500 nM after 48 hrs by propidium iodide staining (reference value: 22.5%); format: functional
DU-145 [28] = test: Induction of apoptosis in human DU145 cells assessed as dead cells at 125 nM after 48 hrs using Annexin-V and propidium iodide staining (reference value: 3.28%); format: functional
DU-145 [29] = test: Induction of apoptosis in human DU145 cells assessed as live cells at 125 nM after 48 hrs using Annexin-V and propidium iodide staining (reference value: 86%); format: functional
DU-145 [30] = test: Induction of apoptosis in human DU145 cells assessed as late apoptotic cells at 125 nM after 48 hrs using Annexin-V and propidium iodide staining (reference value: 9.32%); format: functional
DU-145 [31] = test: Induction of apoptosis in human DU145 cells assessed as early apoptotic cells at 125 nM after 48 hrs using Annexin-V and propidium iodide staining (reference value: 1.40%); format: functional
DU-145 [32] = test: Induction of apoptosis in human DU145 cells assessed as dead cells at 250 nM after 48 hrs using Annexin-V and propidium iodide staining (reference value: 3.28%); format: functional
DU-145 [33] = test: Induction of apoptosis in human DU145 cells assessed as live cells at 250 nM after 48 hrs using Annexin-V and propidium iodide staining (reference value: 86%); format: functional
DU-145 [34] = test: Induction of apoptosis in human DU145 cells assessed as late apoptotic cells at 250 nM after 48 hrs using Annexin-V and propidium iodide staining (reference value: 9.32%); format: functional
DU-145 [35] = test: Induction of apoptosis in human DU145 cells assessed as early apoptotic cells at 250 nM after 48 hrs using Annexin-V and propidium iodide staining (reference value: 1.40%); format: functional
DU-145 [36] = test: Induction of apoptosis in human DU145 cells assessed as dead cells at 500 nM after 48 hrs using Annexin-V and propidium iodide staining (reference value: 3.28%); format: functional
DU-145 [37] = test: Induction of apoptosis in human DU145 cells assessed as live cells at 500 nM after 48 hrs using Annexin-V and propidium iodide staining (reference value: 86%); format: functional
DU-145 [38] = test: Induction of apoptosis in human DU145 cells assessed as late apoptotic cells at 500 nM after 48 hrs using Annexin-V and propidium iodide staining (reference value: 9.32%); format: functional
DU-145 [39] = test: Induction of apoptosis in human DU145 cells assessed as early apoptotic cells at 500 nM after 48 hrs using Annexin-V and propidium iodide staining (reference value: 1.40%); format: functional
[40] = molecular target: DNA topoisomerase 2-alpha (Homo sapiens) (UniProt P11388); test: Inhibition of topoisomerase-2 (unknown origin) using kDNA assessed as increase of catenated kDNA level at 50 to 100 uM after 10 mins using ethidium bromide staining by agarose gel electrophoresis
Sequence of DNA topoisomerase 2-alpha (Homo sapiens) (P11388 whole entry): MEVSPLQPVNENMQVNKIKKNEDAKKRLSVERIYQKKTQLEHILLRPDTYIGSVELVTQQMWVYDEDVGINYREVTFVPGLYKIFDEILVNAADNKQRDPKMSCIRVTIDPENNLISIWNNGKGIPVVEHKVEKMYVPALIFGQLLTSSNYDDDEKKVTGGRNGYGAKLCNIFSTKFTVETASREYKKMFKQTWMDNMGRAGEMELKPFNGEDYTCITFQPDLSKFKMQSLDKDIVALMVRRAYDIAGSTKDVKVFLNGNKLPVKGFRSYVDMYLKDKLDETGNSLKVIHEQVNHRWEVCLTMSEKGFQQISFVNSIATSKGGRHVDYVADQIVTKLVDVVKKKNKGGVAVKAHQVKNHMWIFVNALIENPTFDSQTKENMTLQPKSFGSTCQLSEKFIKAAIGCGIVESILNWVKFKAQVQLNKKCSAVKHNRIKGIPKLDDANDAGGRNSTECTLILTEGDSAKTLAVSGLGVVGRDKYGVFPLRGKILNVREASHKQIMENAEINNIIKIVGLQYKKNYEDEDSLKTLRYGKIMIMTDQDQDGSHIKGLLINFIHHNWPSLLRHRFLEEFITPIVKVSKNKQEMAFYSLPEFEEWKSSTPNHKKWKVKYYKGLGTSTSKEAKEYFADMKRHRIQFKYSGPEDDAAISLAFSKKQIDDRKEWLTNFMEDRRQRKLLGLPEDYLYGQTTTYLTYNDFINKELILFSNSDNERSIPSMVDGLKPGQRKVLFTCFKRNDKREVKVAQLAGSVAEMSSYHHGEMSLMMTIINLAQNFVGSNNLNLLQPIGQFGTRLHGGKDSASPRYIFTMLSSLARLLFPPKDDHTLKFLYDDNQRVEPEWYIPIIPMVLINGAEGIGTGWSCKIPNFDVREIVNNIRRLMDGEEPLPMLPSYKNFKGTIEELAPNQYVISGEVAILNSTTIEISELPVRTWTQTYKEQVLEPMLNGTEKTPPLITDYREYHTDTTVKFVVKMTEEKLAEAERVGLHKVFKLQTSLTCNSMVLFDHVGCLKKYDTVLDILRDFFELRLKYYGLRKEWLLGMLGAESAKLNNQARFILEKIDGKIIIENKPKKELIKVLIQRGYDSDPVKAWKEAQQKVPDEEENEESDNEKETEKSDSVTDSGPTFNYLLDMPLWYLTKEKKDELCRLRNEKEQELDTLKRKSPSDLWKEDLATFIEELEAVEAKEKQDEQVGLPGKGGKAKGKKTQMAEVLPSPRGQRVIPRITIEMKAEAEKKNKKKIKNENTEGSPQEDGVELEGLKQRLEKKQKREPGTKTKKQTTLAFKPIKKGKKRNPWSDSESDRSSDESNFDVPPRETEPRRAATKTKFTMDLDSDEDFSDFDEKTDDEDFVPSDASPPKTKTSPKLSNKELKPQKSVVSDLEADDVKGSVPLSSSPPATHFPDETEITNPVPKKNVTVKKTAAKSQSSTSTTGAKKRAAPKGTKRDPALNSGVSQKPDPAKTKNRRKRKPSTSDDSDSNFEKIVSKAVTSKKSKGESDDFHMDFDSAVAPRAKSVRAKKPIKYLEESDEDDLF
How it was run: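 Topoisomerase II drug screening kit, with catenated DNA incubated with topoisomerase II (5 units) and test agent at 50 or 100 µM. Etoposide at 100 µM serves as standard. Products resolved on gel: catenated DNA is retained in the wells, and nicked/relaxed circular and linear forms are distinguished.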

For COc1ccc(NC(=S)N[C@@H]2c3cc4c(cc3[C@@H](c3cc(OC)c(OC)c(OC)c3)[C@H]3C(=O)OC[C@@H]32)OCO4)cc1, the IC50 (A549) was 37.6 µM, the IC50 (DU-145 [1]) was 0.5 µM and the IC50 [2] was 40.9 µM. It also gave an IC50 (LNCaP) of 17.6 µM, an IC50 [3] of 3.85 µM and an IC50 (MDA-MB-231) of 18 µM. For the same compound, the selectivity ratio [4] was 81.7, the selectivity ratio [5] was 2.3 and the Activity (DU-145 [6]) was “Active”. The Activity (DU-145 [7]) was “Active”, the Activity (DU-145 [8]) was “Active” and the Activity (DU-145 [9]) was “Active”. The Activity (DU-145 [10]) was “Active”, the Activity (DU-145 [11]) was “Active” and the Activity (DU-145 [12]) was “Active”. The Activity (DU-145 [13]) was “Active”, the Activity (DU-145 [14]) was “Active” and the Activity (DU-145 [15]) was “Active”. For the same compound, the Activity (DU-145 [16]) was “Active”, the Activity (DU-145 [17]) was “Active” and the Activity (DU-145 [18]) was “Active”. The Activity (DU-145 [19]) was 33.5%, the Activity (DU-145 [20]) was 19.5% and the Activity (DU-145 [21]) was 27.9%. The Activity (DU-145 [22]) was 28.4%, the Activity (DU-145 [23]) was 30.8% and the Activity (DU-145 [24]) was 26.3%. For the same compound, the Activity (DU-145 [25]) was 27.8%, the Activity (DU-145 [26]) was 14.8% and the Activity (DU-145 [27]) was 41.7%. It also gave an Activity (DU-145 [28]) of 3.38%, an Activity (DU-145 [29]) of 74.57% and an Activity (DU-145 [30]) of 16.75%. For the same compound, the Activity (DU-145 [31]) was 5.31%, the Activity (DU-145 [32]) was 2.3% and the Activity (DU-145 [33]) was 59.8%. For the same compound, the Activity (DU-145 [34]) was 22.55%, the Activity (DU-145 [35]) was 15.35% and the Activity (DU-145 [36]) was 1.07%. It also gave an Activity (DU-145 [37]) of 27.87%, an Activity (DU-145 [38]) of 26.68% and an Activity (DU-145 [39]) of 44.38%. The inhibition [40] was “Active”.
